Columns and labels:
Type in all cases: functional
MOLT-4 = assay: Growth inhibition of human MOLT4 cells after 48 hrs by sulforhodamine B assay; details: MOLT-4, 48 h
In short: (§1)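 NCI 60-human-tumor-cell-line panel, with compounds tested over a 5-log dose range. Values are taken from dose-response curves as log10 molar concentrations: GI50 is 50% net growth inhibition, TGI is total growth inhibition, and LC50 is 50% net cell death.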

HT-29 = assay: Growth inhibition of human HT-29 cells after 48 hrs by sulforhodamine B assay; details: HT-29, 48 h; in short: as §1
SK-MEL-5 = assay: Growth inhibition of human SK-MEL-5 cells after 48 hrs by sulforhodamine B assay; details: SK-MEL-5, 48 h; in short: as §1
A498 = assay: Growth inhibition of human A498 cells after 48 hrs by sulforhodamine B assay; details: A498, 48 h; in short: as §1
MDA-MB-231 = assay: Growth inhibition of human MDA-MB-231 cells after 48 hrs by sulforhodamine B assay; details: MDA-MB-231, 48 h; in short: as §1
NCI-H23 = assay: Growth inhibition of human NCI-H23 cells after 48 hrs by sulforhodamine B assay; details: NCI-H23, 48 h; in short: as §1
HCT-116 = assay: Growth inhibition of human HCT116 cells after 48 hrs by sulforhodamine B assay; details: HCT-116, 48 h; in short: as §1
NCI-H460 = assay: Growth inhibition of human NCI-H460 cells after 48 hrs by sulforhodamine B assay; details: NCI-H460, 48 h; in short: as §1
DU-145 = assay: Growth inhibition of human DU145 cells after 48 hrs by sulforhodamine B assay; details: DU-145, 48 h; in short: as §1
OVCAR-5 = assay: Growth inhibition of human OVCAR5 cells after 48 hrs by sulforhodamine B assay; details: OVCAR-5, 48 h; in short: as §1
COLO 205 = assay: Growth inhibition of human COLO205 cells after 48 hrs by sulforhodamine B assay; details: COLO 205, 48 h; in short: as §1
HOP-92 = assay: Growth inhibition of human HOP92 cells after 48 hrs by sulforhodamine B assay; details: HOP-92, 48 h; in short: as §1
SN12C = assay: Growth inhibition of human SN12C cells after 48 hrs by sulforhodamine B assay
In short: (§2)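 Run in the NCI 60-human-tumour-cell-line panel, tested over a 5-log dose range. Dose–response curves gave three values per cell line, each as a log10 molar concentration: GI50 (50% inhibition of net cell growth), TGI (total inhibition of net growth) and LC50 (50% net cell death). The mean graph midpoint is the arithmetic mean over all lines, with insensitive lines entered at the highest concentration tested.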

SK-OV-3 = assay: Growth inhibition of human SKOV3 cells after 48 hrs by sulforhodamine B assay; details: SK-OV-3, 48 h; in short: as §1
SK-MEL-2 = assay: Growth inhibition of human SK-MEL-2 cells after 48 hrs by sulforhodamine B assay; details: SK-MEL-2, 48 h; in short: as §1
BT-549 = assay: Growth inhibition of human BT549 cells after 48 hrs by sulforhodamine B assay; details: BT-549, 48 h; in short: as §1
SNB-75 = assay: Growth inhibition of human SNB75 cells after 48 hrs by sulforhodamine B assay; details: SNB-75, 48 h; in short: as §2
NCI-H226 = assay: Growth inhibition of human NCI-H226 cells after 48 hrs by sulforhodamine B assay; details: NCI-H226, 48 h; in short: as §1
ACHN = assay: Growth inhibition of human ACHN cells after 48 hrs by sulforhodamine B assay
RXF 393 = assay: Growth inhibition of human RXF393 cells after 48 hrs by sulforhodamine B assay; details: RXF 393, 48 h; in short: as §1
EKVX = assay: Growth inhibition of human EKVX cells after 48 hrs by sulforhodamine B assay; in short: as §1
SR = assay: Growth inhibition of human SR cells after 48 hrs by sulforhodamine B assay; in short: as §2
SF-539 = assay: Growth inhibition of human SF539 cells after 48 hrs by sulforhodamine B assay; details: SF-539, 48 h; in short: as §1
TK-10 = assay: Growth inhibition of human TK10 cells after 48 hrs by sulforhodamine B assay; details: TK-10, 48 h; in short: as §2
SF-295 = assay: Growth inhibition of human SF295 cells after 48 hrs by sulforhodamine B assay; details: SF-295, 48 h; in short: as §1
KM12 = assay: Growth inhibition of human KM12 cells after 48 hrs by sulforhodamine B assay; details: KM12, 48 h; in short: as §1
A549 = assay: Growth inhibition of human A549 cells after 48 hrs by sulforhodamine B assay; details: A549, 48 h; in short: as §1
UACC-257 = assay: Growth inhibition of human UACC257 cells after 48 hrs by sulforhodamine B assay; details: UACC-257, 48 h; in short: as §2
[1] = read-out: pLC50 (the source's name) (converted)

For `COc1cc(CNc2nc3cc(N)cc(N)c3nc2-c2ccccc2)cc(OC)c1OC`, the GI50 (MOLT-4) was 12.3 µM, the LC50 (MOLT-4) was > 50.1 µM and the TGI (MOLT-4; read-out: pTGI (converted)) was > 50.1 µM. It also gave a GI50 (HT-29) of 8.71 µM, an LC50 (HT-29) of 43.7 µM and a TGI (HT-29; read-out: pTGI (converted)) of 19.5 µM. It also gave a GI50 (SK-MEL-5) of 0.724 µM, a CC50 (SK-MEL-5; [1]) of 29.5 µM and a TGI (SK-MEL-5; read-out: pTGI (converted)) of 7.76 µM. It also gave a GI50 (A498) of 6.31 µM, a CC50 (A498; [1]) of 33.9 µM and a TGI (A498; read-out: pTGI (converted)) of 14.8 µM. It also gave a GI50 (MDA-MB-231) of 7.24 µM, a CC50 (MDA-MB-231; [1]) of 31.6 µM and a TGI (MDA-MB-231; read-out: pTGI (converted)) of 15.1 µM. The GI50 (NCI-H23) was 8.71 µM, the LC50 (50% net cell kill concentration) (NCI-H23) was 33.9 µM and the TGI (NCI-H23; read-out: pTGI (converted)) was 17 µM. For the same compound, the GI50 (HCT-116) was 9.77 µM, the LC50 (concentration causing 50% net cell death) (HCT-116) was 37.2 µM and the TGI (HCT-116; read-out: pTGI (converted)) was 19.1 µM. The GI50 (NCI-H460) was 1.51 µM, the LC50 (50% net cell kill) (NCI-H460) was > 50.1 µM and the TGI (NCI-H460; read-out: pTGI (converted)) was > 50.1 µM. The GI50 (DU-145) was 5.25 µM, the CC50 (DU-145; [1]) was > 50.1 µM and the TGI (DU-145; read-out: pTGI (converted)) was 20 µM. The GI50 (OVCAR-5) was 21.4 µM, the CC50 (OVCAR-5; [1]) was > 50.1 µM and the TGI (OVCAR-5; read-out: pTGI (converted)) was > 50.1 µM. The GI50 (COLO 205) was 3.8 µM, the LC50 (50% net cell kill) (COLO 205) was > 50.1 µM and the TGI (COLO 205; read-out: pTGI (converted)) was > 50.1 µM. For the same compound, the GI50 (HOP-92) was 1.2 µM, the LC50 (50% net cell death) (HOP-92) was > 50.1 µM and the TGI (HOP-92; read-out: pTGI (converted)) was 3.09 µM. It also gave a GI50 (SN12C) of 8.71 µM, a CC50 (SN12C; [1]) of 32.4 µM and a TGI (SN12C; read-out: pTGI (converted)) of 16.6 µM. For the same compound, the GI50 (SK-OV-3) was 5.37 µM, the CC50 (SK-OV-3; [1]) was 36.3 µM and the TGI (SK-OV-3; read-out: pTGI (converted)) was 13.8 µM. The GI50 (SK-MEL-2) was 16.2 µM, the CC50 (SK-MEL-2; [1]) was > 50.1 µM and the TGI (SK-MEL-2; read-out: pTGI (converted)) was > 50.1 µM. The GI50 (BT-549) was 3.8 µM, the CC50 (BT-549; [1]) was 27.5 µM and the TGI (BT-549; read-out: pTGI (converted)) was 11.2 µM. For the same compound, the GI50 (SNB-75) was 0.813 µM, the LC50 (SNB-75) was > 50.1 µM and the TGI (SNB-75; read-out: pTGI (converted)) was 14.5 µM. The GI50 (NCI-H226) was 10 µM, the LC50 (NCI-H226) was > 50.1 µM and the TGI (NCI-H226; read-out: pTGI (converted)) was 22.4 µM. The GI50 (ACHN) was 5.37 µM, the CC50 (ACHN; [1]) was 23.4 µM and the TGI (ACHN; read-out: pTGI (converted)) was 11.2 µM. The GI50 (RXF 393) was 7.41 µM, the CC50 (RXF 393; [1]) was > 50.1 µM and the TGI (RXF 393; read-out: pTGI (converted)) was 20 µM. For the same compound, the GI50 (EKVX) was 1.95 µM, the LC50 (50% net cell kill) (EKVX) was 27.5 µM and the TGI (EKVX; read-out: pTGI (converted)) was 8.32 µM. The GI50 (SR) was 0.891 µM, the LC50 (concentration giving 50% net cell death) (SR) was > 50.1 µM and the TGI (SR; read-out: pTGI (converted)) was > 50.1 µM. The GI50 (SF-539) was 1.35 µM, the LC50 (SF-539) was 26.9 µM and the TGI (SF-539; read-out: pTGI (converted)) was 7.94 µM. The GI50 (TK-10) was 6.31 µM, the CC50 (TK-10; [1]) was > 50.1 µM and the TGI (TK-10; read-out: pTGI (converted)) was 17.8 µM. For the same compound, the GI50 (SF-295) was 1.66 µM, the LC50 (50% net cell kill) (SF-295) was 37.2 µM and the TGI (SF-295; read-out: pTGI (converted)) was 5.62 µM. The GI50 (KM12) was 0.479 µM, the LC50 (50% net cell kill) (KM12) was > 50.1 µM and the TGI (KM12; read-out: pTGI (converted)) was 10.2 µM. For the same compound, the GI50 (A549) was 4.27 µM, the LC50 (A549) was > 50.1 µM and the TGI (A549; read-out: pTGI (converted)) was 33.1 µM. For the same compound, the GI50 (UACC-257) was 3.47 µM, the CC50 (UACC-257; [1]) was 27.5 µM and the TGI (UACC-257; read-out: pTGI (converted)) was 10.7 µM.
